From paper PMC5091360 (Science Advances, 2016)

Key:
PDGFR-β = details: such as in the case of sunitinib and PDGFR-β; cited from earlier work
HUVECs = test: endothelial tube formation in Matrigel; type: cell-based, human; details: peptide 500 μg/ml in Matrigel
Summary of the method: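 HUVECs (1.5 × 10^4 per well) plated on Matrigel containing 1% DMSO, with or without peptide (500 μg/ml) in the gel. Cells kept in RPMI 1640 with VEGF-A (30 ng/ml) or VEGF-C (100 ng/ml). Tubes counted per field at 4× by bright-field microscopy. Triplicate wells; two independent experiments; Student's t test.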

[1] = test system: IgD2-3 domains from human VEGFR-3; test: phage PCAIWF binding to recombinant VEGFR-3 IgD2-3; details: peptide 100 μg/ml; FLISA, duplicate wells
[2] = test system: IgD2 domain from human VEGFR-3; test: phage PCAIWF binding to recombinant VEGFR-3 IgD2; details: peptide 100 μg/ml; FLISA, duplicate wells
[3] = test system: ERK1/2 pathway in lymphatic endothelial cells (LECs); test: ERK1/2 phosphorylation in lymphatic endothelial cells; type: cell-based, human; details: 10 min, 37°C
Summary of the method: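 Human dermal lymphatic microvascular endothelial cells were cultured overnight in EBM2 with 2% FBS, then starved 18 h in EBM2 with 0.2% BSA. They were stimulated with VEGF-A, VEGF-C or FGF-1, with or without test peptide or scrambled peptide (30 μg/ml). Lysates were immunoblotted for total and phospho-ERK1/2 using infrared-dye secondaries, and the phospho/total intensity ratio was taken. Two experiments were run; ANOVA with Tukey.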

human VEGFR-1 = test: FLISA binding assay, NRP-1 to VEGFR-1; details: human NRP-1, FLISA
Summary of the method: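 Human VEGFR-1 extracellular domain coated at 200 ng per well in PBS overnight at 4°C, then blocked with Odyssey blocking buffer. Wells incubated with NRP-1 or NRP-2 in PBS with 10% (v/v) DMSO and 10% blocking buffer, with or without peptide (100 μg/ml). Bound NRP detected with goat anti-NRP-1 or anti-NRP-2 serum (1:100), then IRDye 680LT anti-goat, by infrared scanning. Duplicate wells; ANOVA with Tukey.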

VEGFR-1 [4] = details: read-out: Kd, NRP-1 to VEGFR-1; cited from earlier work
VEGFR-1 [5] = test: phage binding assay, immobilized VEGFR-1; details: 10^8 TU in 50 μl PBS, 2 hours, room temperature; triplicate plating
VEGFR-2 = test: phage binding assay, immobilized VEGFR-2; details: 10^8 TU in 50 μl PBS, 2 hours, room temperature; triplicate plating
NRP-1 = test: phage binding assay, immobilized NRP-1; details: 10^8 TU in 50 μl PBS, 2 hours, room temperature; triplicate plating
mouse VEGFR-3 = test: phage binding assay, immobilized mouse VEGFR-3; details: 10^8 TU in 50 μl PBS, 2 hours, room temperature; control insertless phage Fd; colony count or phage-FLISA; triplicate plating
NRP-2 = test: phage binding assay, immobilized NRP-2; details: 10^8 TU in 50 μl PBS, 2 hours, room temperature; triplicate plating
human VEGFR-3 = test: phage binding assay, immobilized human VEGFR-3; details: 10^8 TU in 50 μl PBS, 2 hours, room temperature; control insertless phage Fd; colony count or phage-FLISA; triplicate plating
VEGF family = details: cited from earlier work
[6] = clinical studies; cited from earlier work
rat NRP-2 = target: T1, rat NRP-2 (rat, UniProt O35276); test: ELISA
T1 sequence: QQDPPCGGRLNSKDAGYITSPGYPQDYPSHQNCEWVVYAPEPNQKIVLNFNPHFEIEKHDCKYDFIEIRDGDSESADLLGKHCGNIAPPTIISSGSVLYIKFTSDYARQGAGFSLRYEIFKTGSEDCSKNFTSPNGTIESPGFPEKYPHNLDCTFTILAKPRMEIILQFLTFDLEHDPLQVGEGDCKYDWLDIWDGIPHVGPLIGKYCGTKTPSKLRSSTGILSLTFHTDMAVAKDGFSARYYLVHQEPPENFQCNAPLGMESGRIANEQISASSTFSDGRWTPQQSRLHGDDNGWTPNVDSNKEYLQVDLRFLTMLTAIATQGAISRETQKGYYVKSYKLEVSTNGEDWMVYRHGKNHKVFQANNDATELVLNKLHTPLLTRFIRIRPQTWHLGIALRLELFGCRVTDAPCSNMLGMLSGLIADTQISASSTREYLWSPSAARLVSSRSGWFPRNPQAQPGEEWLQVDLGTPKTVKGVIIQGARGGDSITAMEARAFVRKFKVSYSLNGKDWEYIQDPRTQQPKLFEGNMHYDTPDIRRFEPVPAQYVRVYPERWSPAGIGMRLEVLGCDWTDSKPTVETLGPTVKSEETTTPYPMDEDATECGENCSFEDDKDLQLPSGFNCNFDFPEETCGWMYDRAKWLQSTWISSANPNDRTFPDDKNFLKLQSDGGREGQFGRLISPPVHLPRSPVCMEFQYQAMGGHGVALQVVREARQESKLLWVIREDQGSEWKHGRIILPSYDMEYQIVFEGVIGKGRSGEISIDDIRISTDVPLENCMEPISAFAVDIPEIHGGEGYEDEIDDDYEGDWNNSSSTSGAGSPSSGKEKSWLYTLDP

[7] = test system: IgD2 domain from human VEGFR-3; test: VEGF-C binding to recombinant VEGFR-3 IgD2; details: FLISA, no peptide, duplicate wells
VEGFR-3 [8] = target: T2, VEGFR-3 (Mus musculus, UniProt P35917); test: competition assay, binding of phage WVCSGG to immobilized VEGFR-3; details: VEGF-C or VEGF-A in competition
T2 sequence (P35917 25-770): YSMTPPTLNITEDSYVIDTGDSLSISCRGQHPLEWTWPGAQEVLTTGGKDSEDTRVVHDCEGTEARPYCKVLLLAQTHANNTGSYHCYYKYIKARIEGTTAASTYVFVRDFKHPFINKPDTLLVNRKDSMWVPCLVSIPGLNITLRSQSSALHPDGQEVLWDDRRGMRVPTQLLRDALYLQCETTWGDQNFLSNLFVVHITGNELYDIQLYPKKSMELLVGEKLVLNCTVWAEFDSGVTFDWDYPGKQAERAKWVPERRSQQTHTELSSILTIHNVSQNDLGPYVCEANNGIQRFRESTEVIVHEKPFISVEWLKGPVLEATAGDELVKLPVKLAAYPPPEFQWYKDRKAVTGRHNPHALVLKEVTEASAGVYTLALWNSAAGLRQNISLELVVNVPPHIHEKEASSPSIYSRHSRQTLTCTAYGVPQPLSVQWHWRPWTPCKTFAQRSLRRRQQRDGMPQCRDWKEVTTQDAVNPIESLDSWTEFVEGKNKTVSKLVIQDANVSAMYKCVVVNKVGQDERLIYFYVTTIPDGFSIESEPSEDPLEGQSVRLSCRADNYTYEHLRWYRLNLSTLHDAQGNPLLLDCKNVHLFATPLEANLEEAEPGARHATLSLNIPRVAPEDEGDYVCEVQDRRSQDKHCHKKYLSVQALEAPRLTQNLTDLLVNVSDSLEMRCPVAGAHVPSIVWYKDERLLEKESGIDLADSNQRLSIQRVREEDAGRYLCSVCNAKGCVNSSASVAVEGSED

VEGFR-3 [9] = target: T2, VEGFR-3; test: competition assay, binding of phage PCAIWF to immobilized VEGFR-3; details: VEGF-A or VEGF-C (10 ng/ml); triplicate plating
[10] = test system: IgD2-3 domains from human VEGFR-3; test: VEGF-C binding to recombinant VEGFR-3 IgD2-3; details: FLISA, no peptide, duplicate wells

CCN(CC)CCNC(=O)c1c(C)[nH]c(/C=C2\C(=O)Nc3ccc(F)cc32)c1C [sunitinib]
side effects (PDGFR-β): cardiotoxicity

IFCAPW
inhibition of tube formation, VEGF-A stimulated (in words) (HUVECs; VEGF-A 30 ng/ml): not by the control scramble peptide
inhibition of tube formation, VEGF-C stimulated (in words) (HUVECs; VEGF-C 100 ng/ml): not by the control scramble peptide
inhibition of phage PCAIWF binding to IgD2-3 by synthetic peptide [1]: not by the control peptide
inhibition of phage PCAIWF binding to IgD2 by synthetic peptide [2]: not by the control peptide
effect on FGF-1 induced phosphorylation of ERK1/2 ([3]; FGF-1 100 ng/ml, peptide 30 μg/ml): no effect on this downstream signaling event
effect on VEGF-A induced phosphorylation of ERK1/2 ([3]; VEGF-A 100 ng/ml, peptide 30 μg/ml): no effect on this downstream signaling event
effect on VEGF-C induced phosphorylation of ERK1/2 ([3]; VEGF-C 100 ng/ml, peptide 30 μg/ml): no effect on this downstream signaling event

NRP-1: neuropilin-1, co-receptor for VEGF
NRP-1 binding to VEGFR-1 (human VEGFR-1): strong interaction
Kd (VEGFR-1 [4]): ~1.8 nM

PCAIWF [phage PCAIWF]
phage binding to VEGFR-1 (VEGFR-1 [5]): not to the other receptors, VEGFR-1 and VEGFR-2
phage binding to VEGFR-2 (VEGFR-2): not to the other receptors, VEGFR-1 and VEGFR-2
phage binding to NRP-1 (NRP-1): not to the other receptors, VEGFR-1 and VEGFR-2 (Fig. 1, C and D), including the two other non-RTKs, NRP-1 and NRP-2
phage binding to mouse VEGFR-3 (mouse VEGFR-3): both phages bound to mouse and human VEGFR-3
phage binding to NRP-2 (NRP-2): not to the other receptors, VEGFR-1 and VEGFR-2 (Fig. 1, C and D), including the two other non-RTKs, NRP-1 and NRP-2
phage binding to human VEGFR-3 (human VEGFR-3): both phages bound to mouse and human VEGFR-3

aflibercept: ligand-binding domain of VEGFR-1 fused to an Ig constant region
VEGF family members targeted (VEGF family): will target multiple members of the VEGF family (VEGF-A, VEGF-B, and PlGF) but will miss others (VEGF-C and VEGF-D)
clinical efficacy in ophthalmology [6]: better efficacy compared to bevacizumab and ranibizumab

B1: human VEGFR-1 extracellular domain (Fc fusion) (Fc fusion)
chain: SKLKDPELSLKGTQHIMQAGQTLHLQCRGEAAHKWSLPEMVSKESERLSITKSACGRNGKQFCSTLTLNTAQANHTGFYSCKYLAVPTSKKKETESAIYIFISDTGRPFVEMYSEIPEIIHMTEGRELVIPCRVTSPNITVTLKKFPLDTLIPDGKRIIWDSRKGFIISNATYKEIGLLTCEATVNGHLYKTNYLTHRQTNTIIDVQISTPRPVKLLRGHTLVLNCTATTPLNTRVQMTWSYPDEKNKRASVRRRIDQSNSHANIFYSVLTIDKMQNKDKGLYTCRVRSGPSFKSVNTSVHIYDKAFITVKHRKQQVLETVAGKRSYRLSMKVKAFPSPEVVWLKDGLPATEKSARYLTRGYSLIIKDVTEEDAGNYTILLSIKQSNVFKNLTATLIVNVKPQIYEKAVSSFPDPALYPLGSRQILTCTAYGIPQPTIKWFWHPCNHNHSEARCDFCSNNEESFILDADSNMGNRIESITQRMAIIEGKNKMASTLVVADSRISGIYICIASNKVGTVGRNISFYITDVPNGFHVNLEKMPTEGEDLKLSCTVNKFLYRDVTWILLRTVNNRTMHYSISKQKMAITKEHSITLNLTIMNVSLQDSGTYACRARNVYTGEEILQKKEITIRDQEAPYLLRNLSDHTVAISSSTTLDCHANGVPEPQITWFKNNHKIQQEPGIILGPGSSTLFIERVTEEDEGVYHCKATNQKGSVESSAYLTVQGTSDKSNLE
binding result (rat NRP-2): binds

B2: VEGF-C: VEGF family member, recombinant human ligand (protein)
chain: AHYNTEILKSIDNEWRKTQCMPREVCIDVGKEFGVATNTFFKPPCVSVYRCGGCCNSEGLQCMNTSTSYLSKTLFEITVPLSQGPKPVTISFANHTSCRCMSKLDVYRQVHSIIRR
VEGF-C binding to IgD2 [7]: binds to both recombinant ligand-binding domains IgD2
inhibition of phage WVCSGG binding to VEGFR-3 by growth factor (VEGFR-3 [8]): binding of phage WVCSGG to VEGFR-3 is also inhibited by VEGF-C
inhibition of phage PCAIWF binding to VEGFR-3 by growth factor (VEGFR-3 [9]): Only VEGF-C prevents the binding of phage PCAIWF to the receptor (Fig. 2A) in a dose-dependent manner
VEGF-C binding to IgD2-3 [10]: binds to both recombinant ligand-binding domains IgD2 (Fig. 2F) and IgD2-3
phosphorylation of ERK1/2 upon growth factor stimulation ([3]; growth factor 100 ng/ml, 1% DMSO, heparin 10 U/ml): phosphorylation of ERK1/2 increases
